{"source": "ChEMBL document CHEMBL1128731", "about": "“Furanfurin and thiophenfurin: two novel tiazofurin analogues. Synthesis, structure, antitumor activity, and interactions with inosine monophosphate dehydrogenase” (J Med Chem, 1995)", "key": {"[1]": {"system": "L1210", "assay": "Inhibitory concentration against L1210 murine lymphocytic leukemia cell lines; inactive until a maximum tested concentration of 200 uM; call rule not given here", "assay_type": "functional, cell-based, Mus musculus", "how_it_was_run": "(§1)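 Cells in log phase plated with a range of drug concentrations (B16 5×10^3 cells/well; P388, L1210, LLC 10^4 cells/well; HL-60, K562, LoVo 2.5×10^5 cells/well). Growth read by modified MTT after 72 h drug contact at 37 °C. IC50 taken as the concentration reducing optical absorption by 50%, from Chou regression analysis. Maximum concentration tested 200 μM.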"}, "[2]": {"system": "Lewis lung carcinoma cell line", "assay": "Inhibitory concentration against LLC Lewis lung carcinoma cell lines; Inactive until a maximum tested concentration of 200 uM", "assay_type": "functional, cell-based, Mus musculus", "how_it_was_run": "as §1"}, "[3]": {"system": "K562", "assay": "Formation of NAD analogue by compound at 100 uM concentration against human myelogenous leukemia K562", "assay_type": "functional", "how_it_was_run": "(§2)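 K562 cells (1×10^7/10 mL) were labeled with 185 nM [2,8-3H]adenosine for 1 h at 37 °C, then given saline or analogue for 2 h. Cells were pelleted, washed with PBS and extracted in cold 10% trichloroacetic acid. Extracts were neutralized with 0.5 M tri-n-octylamine in freon and run on SAX HPLC with ammonium phosphate buffer. Results are pmol NAD analogue per 10^9 cells.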"}, "[4]": {"system": "B16", "assay": "Inhibitory concentration against B16 melanoma cell lines; Inactive until a maximum tested concentration of 200 uM", "assay_type": "functional, cell-based, Mus musculus", "how_it_was_run": "as §1"}, "[5]": {"system": "K562", "assay": "Formation of NAD analogue by compound at 50 uM concentration against human myelogenous leukemia K562", "assay_type": "functional", "how_it_was_run": "as §2"}, "[6]": {"system": "K562", "assay": "Inhibitory concentration determined against K562 human myelogenous leukemia cell lines; inactive until a maximum tested concentration of 200 uM", "assay_type": "functional, cell-based", "how_it_was_run": "as §1"}, "[7]": {"system": "P388", "assay": "Inhibitory concentration against P388 murine lymphocytic leukemia cell lines; Inactive until a maximum tested concentration of 200 uM", "assay_type": "functional, cell-based, Mus musculus", "how_it_was_run": "as §1"}, "[8]": {"system": "LoVo", "assay": "Inhibitory concentration against LoVo human colon adenocarcinoma cell lines; Inactive until a maximum tested concentration of 200 uM", "assay_type": "functional, cell-based", "how_it_was_run": "as §1"}, "[9]": {"system": "HL-60", "assay": "Inhibitory concentration against HL-60 human promyelocytic leukemia cell lines; inactive until a maximum tested concentration of 200 uM", "assay_type": "functional, cell-based", "how_it_was_run": "as §1"}}, "data": [{"compound": "NC(=O)c1coc([C@@H]2O[C@H](CO)[C@@H](O)[C@H]2O)c1", "values": [{"measurement": "IC50", "setting": "[1]", "value": "Not Active"}, {"measurement": "IC50", "setting": "[2]", "value": "Not Active"}, {"measurement": "Formation", "setting": "[3]", "value": 124, "unit": "pmol/10^9 cells"}, {"measurement": "IC50", "setting": "[4]", "value": "Not Active"}, {"measurement": "Formation", "setting": "[5]", "value": 49.4, "unit": "pmol/10^9 cells"}, {"measurement": "IC50", "setting": "[6]", "value": "Not Active"}, {"measurement": "IC50", "setting": "[7]", "value": "Not Active"}, {"measurement": "IC50", "setting": "[8]", "value": "Not Active"}, {"measurement": "IC50", "setting": "[9]", "value": "Not Active"}]}]}
